In ChEMBL document CHEMBL3774311, “Synthesis and in vitro antitumour activity of tiazofurin analogues with nitrogen functionalities at the C-2' position” (Eur J Med Chem, 2016):

Key:
K562 [1] = assay: Antiproliferative activity against human K562 cells after 72 hrs by MTT assay; assay type: functional, cell-based; conditions: Homo sapiens, K562, 72 h
In short: (§1)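 Human tumour lines and MRC-5 foetal lung fibroblasts (normal-cell comparator) exposed to compounds for 72 h; viability read by standard MTT assay. IC50 taken as concentration inhibiting growth by 50% versus untreated control; means of three independent experiments, coefficients of variation under 10%.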

[2] = Antiproliferative activity against human HL60 cells after 72 hrs by MTT assay; assay type: functional, cell-based, HL-60; conditions: Homo sapiens, HL-60, 72 h; in short: as §1
Jurkat = assay: Antiproliferative activity against human Jurkat cells after 72 hrs by MTT assay; assay type: functional, cell-based; in short: as §1
Raji = assay: Antiproliferative activity against human Raji cells after 72 hrs by MTT assay; assay type: functional, cell-based; conditions: Homo sapiens, Raji, 72 h; in short: as §1
HT-29 = assay: Antiproliferative activity against human HT-29 cells after 72 hrs by MTT assay; assay type: functional, cell-based; conditions: HT-29, 72 h; in short: as §1
MCF7 = assay: Antiproliferative activity against human MCF7 cells after 72 hrs by MTT assay; assay type: functional, cell-based; conditions: MCF7, 72 h; in short: as §1
HeLa = assay: Antiproliferative activity against human HeLa cells after 72 hrs by MTT assay; assay type: functional, cell-based; conditions: Homo sapiens, HeLa, 72 h; in short: as §1
MRC5 = assay: Cytotoxicity against human MRC5 cells after 72 hrs by MTT assay; assay type: cell-based; conditions: MRC5, 72 h; in short: as §1
K562 [3] = assay: Induction of cell cycle arrest in human K562 cells assessed as accumulation at Sub-G1 phase after 24 hrs by propidium iodide staining-based flow cytometry (reference value: 1.05%); assay type: functional
In short: (§2)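 Exponentially growing K562 cells treated 24 or 72 h; cells stained with propidium iodide and cell-cycle distribution (sub-G1, G0/G1, S, G2/M, %) measured by flow cytometry; untreated cells as control.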

K562 [4] = assay: Induction of cell cycle arrest in human K562 cells assessed as accumulation at Sub-G1 phase after 72 hrs by propidium iodide staining-based flow cytometry (reference value: 3.04%); assay type: functional; in short: as §2
K562 [5] = assay: Induction of cell cycle arrest in human K562 cells assessed as accumulation at G0/G1 phase after 24 hrs by propidium iodide staining-based flow cytometry (reference value: 36.28%); assay type: functional; in short: as §2
K562 [6] = assay: Induction of cell cycle arrest in human K562 cells assessed as accumulation at G0/G1 phase after 72 hrs by propidium iodide staining-based flow cytometry (reference value: 45.92%); assay type: functional; in short: as §2
K562 [7] = assay: Induction of cell cycle arrest in human K562 cells assessed as accumulation at S phase after 24 hrs by propidium iodide staining-based flow cytometry (reference value: 48.38%); assay type: functional; in short: as §2
K562 [8] = assay: Induction of cell cycle arrest in human K562 cells assessed as accumulation at S phase after 72 hrs by propidium iodide staining-based flow cytometry (reference value: 35.73%); assay type: functional; in short: as §2
K562 [9] = assay: Induction of cell cycle arrest in human K562 cells assessed as accumulation at G2/M phase after 24 hrs by propidium iodide staining-based flow cytometry (reference value: 14.29%); assay type: functional; in short: as §2
K562 [10] = assay: Induction of cell cycle arrest in human K562 cells assessed as accumulation at G2/M phase after 72 hrs by propidium iodide staining-based flow cytometry (reference value: 15.31%); assay type: functional; in short: as §2
K562 [11] = assay: Induction of specific apoptosis in human K562 cells after 24 hrs by annexin V-FITC/propidium iodide staining based flow cytometry; assay type: functional; design: concentration or dose not given beside the values
In short: (§3)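 K562 cells treated 24 or 72 h, double-stained with Annexin V-FITC/PI and analysed by flow cytometry to give percentages of live, apoptotic and necrotic cells; apoptotic and necrotic responses expressed as specific apoptosis or specific necrosis (%).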

K562 [12] = assay: Induction of specific apoptosis in human K562 cells after 72 hrs by annexin V-FITC/propidium iodide staining based flow cytometry; assay type: functional; design: concentration or dose not given beside the values; in short: as §3
K562 [13] = assay: Induction of specific necrosis in human K562 cells after 24 hrs by annexin V-FITC/propidium iodide staining based flow cytometry; assay type: functional; design: concentration or dose not given beside the values; in short: as §3
K562 [14] = assay: Induction of specific necrosis in human K562 cells after 72 hrs by annexin V-FITC/propidium iodide staining based flow cytometry; assay type: functional; design: concentration or dose not given beside the values; in short: as §3
K562 [15] = assay: Induction of apoptosis in human K562 cells assessed as necrotic cells after 24 hrs by annexin V-FITC/propidium iodide staining based flow cytometry (reference value: 1.50%); assay type: functional; in short: as §3
K562 [16] = assay: Induction of apoptosis in human K562 cells assessed as late apoptotic cells after 24 hrs by annexin V-FITC/propidium iodide staining based flow cytometry (reference value: 4.58%); assay type: functional; in short: as §3
K562 [17] = assay: Induction of apoptosis in human K562 cells assessed as living cells after 24 hrs by annexin V-FITC/propidium iodide staining based flow cytometry (reference value: 85.85%); assay type: functional; in short: as §3
K562 [18] = assay: Induction of apoptosis in human K562 cells assessed as early apoptotic cells after 24 hrs by annexin V-FITC/propidium iodide staining based flow cytometry (reference value: 8.09%); assay type: functional; in short: as §3
K562 [19] = assay: Induction of apoptosis in human K562 cells assessed as necrotic cells after 72 hrs by annexin V-FITC/propidium iodide staining based flow cytometry (reference value: 7.23%); assay type: functional; in short: as §3
K562 [20] = assay: Induction of apoptosis in human K562 cells assessed as late apoptotic cells after 72 hrs by annexin V-FITC/propidium iodide staining based flow cytometry (reference value: 5.24%); assay type: functional; in short: as §3
K562 [21] = assay: Induction of apoptosis in human K562 cells assessed as living cells after 72 hrs by annexin V-FITC/propidium iodide staining based flow cytometry (reference value: 84.31%); assay type: functional; in short: as §3
K562 [22] = assay: Induction of apoptosis in human K562 cells assessed as early apoptotic cells after 72 hrs by annexin V-FITC/propidium iodide staining based flow cytometry (reference value: 3.22%); assay type: functional; in short: as §3
K562 [23] = assay: Induction of apoptosis in human K562 cells assessed as Bcl2 protein level after 24 hrs by Western blotting method (reference value: 22.81%); assay type: functional
K562 [24] = assay: Induction of apoptosis in human K562 cells assessed as Bax protein level after 24 hrs by Western blotting method (reference value: 16.13%); assay type: functional
K562 [25] = assay: Induction of apoptosis in human K562 cells assessed as caspase 3 level after 24 hrs by Western blotting method (reference value: 42.77%); assay type: functional
K562 [26] = assay: Induction of apoptosis in human K562 cells assessed as cleaved PARP level after 24 hrs by Western blotting method (reference value: 36.17%); assay type: functional
K562 [27] = assay: Induction of apoptosis in human K562 cells assessed as Bcl2 protein level after 72 hrs by Western blotting method (reference value: 7.90%); assay type: functional
K562 [28] = assay: Induction of apoptosis in human K562 cells assessed as Bax protein level after 72 hrs by Western blotting method (reference value: 32.81%); assay type: functional
K562 [29] = assay: Induction of apoptosis in human K562 cells assessed as caspase 3 level after 72 hrs by Western blotting method (reference value: 17.05%); assay type: functional
K562 [30] = assay: Induction of apoptosis in human K562 cells assessed as cleaved PARP level after 72 hrs by Western blotting method (reference value: 18.36%); assay type: functional
[31] = Antiproliferative activity against human HL60 cells after 24 hrs; assay type: functional, cell-based; conditions: HL-60, 24 h

Q: Which IC50 (K562 [1]) does the source give for NC(=O)c1csc([C@@H]2O[C@H](CO)[C@@H](O)[C@H]2NC(=O)c2ccccc2)n1 here?
A: 20 nM

Q: What about the IC50 [2] of the same compound?
A: 20400 nM

Q: And the IC50 (Jurkat)?
A: 30 nM

Q: And the IC50 (Raji)?
A: 10 nM

Q: What about the IC50 (HT-29) of the same compound?
A: 20 nM

Q: What about the IC50 (MCF7) of the same compound?
A: 19900 nM

Q: And the IC50 (HeLa)?
A: > 100000 nM

Q: What about the IC50 (MRC5) of the same compound?
A: 50 nM

Q: And the Activity (K562 [3])?
A: 6.12%

Q: What about the Activity (K562 [4]) of the same compound?
A: 11.29%

Q: What about the Activity (K562 [5]) of the same compound?
A: 39.08%

Q: What about the Activity (K562 [6]) of the same compound?
A: 44.1%

Q: What about the Activity (K562 [7]) of the same compound?
A: 49.13%

Q: And the Activity (K562 [8])?
A: 34.11%

Q: What about the Activity (K562 [9]) of the same compound?
A: 5.67%

Q: What about the Activity (K562 [10]) of the same compound?
A: 10.5%

Q: And the Activity (K562 [11])?
A: 29%

Q: And the Activity (K562 [12])?
A: 50.41%

Q: What about the Activity (K562 [13]) of the same compound?
A: 11.71%

Q: And the Activity (K562 [14])?
A: 6.86%

Q: What about the Activity (K562 [15]) of the same compound?
A: 13.22%

Q: What about the Activity (K562 [16]) of the same compound?
A: 26.45%

Q: What about the Activity (K562 [17]) of the same compound?
A: 53.81%

Q: And the Activity (K562 [18])?
A: 6.54%

Q: And the Activity (K562 [19])?
A: 7.35%

Q: And the Activity (K562 [20])?
A: 80.99%

Q: And the Activity (K562 [21])?
A: 3.74%

Q: What about the Activity (K562 [22]) of the same compound?
A: 7.94%

Q: And the Activity (K562 [23])?
A: 64.31%

Q: What about the Activity (K562 [24]) of the same compound?
A: 30.99%

Q: And the Activity (K562 [25])?
A: 93.34%

Q: What about the Activity (K562 [26]) of the same compound?
A: 57.9%

Q: And the Activity (K562 [27])?
A: 15.94%

Q: What about the Activity (K562 [28]) of the same compound?
A: 95.1%

Q: And the Activity (K562 [29])?
A: 27.61%

Q: And the Activity (K562 [30])?
A: 63.83%

Q: And the IC50 [31]?
A: 120 nM
